ChEMBL document CHEMBL4706682, “Development of Novel Mitochondrial Pyruvate Carrier Inhibitors to Treat Hair Loss” (J Med Chem, 2021)
Active and inactive are the calls of the source. Unless noted, no cut-off for these calls is given here.

Tested on: MCF-10A
Test: Inhibition of MPC in human MCF-10A cells assessed as increase in cellular lactate production at 10 uM incubated for 24 to 30 hrs
Type: cell-based
Settings: time 24-30 hrs
How it was run: (§1)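 MCF10A cells were seeded in triplicate and treated the next day with analogue or an equal volume of DMSO for 24-30 h. Lactate in the culture medium was measured on a BioProfile Basic Analyzer. It was normalized to cell number and run time to give a rate (nmol lactate per million cells per hour), relative to DMSO. Statistics were one-way ANOVA with Dunnett's post-test against DMSO.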

Row | Compound | inhibition
1 | N#C/C(=C\c1cn(Cc2cc(C(F)(F)F)cc(C(F)(F)F)c2)c2c(Cl)cccc12)C(=O)O | inactive
2 | N#C/C(=C\c1cn(Cc2cc(C(F)(F)F)cc(C(F)(F)F)c2)c2ccccc12)C(=O)N1CCOCC1 | Active
3 | N#C/C(=C\c1cn(Cc2cc(C(F)(F)F)cc(C(F)(F)F)c2)c2cccc(C(=O)O)c12)C(=O)O | inactive
4 | N#C/C(=C\c1cn(Cc2cc(C(F)(F)F)cc(C(F)(F)F)c2)c2cc(Cl)ccc12)C(=O)O | inactive
5 | N#C/C(=C\c1cn(Cc2cc(C(F)(F)F)cc(C(F)(F)F)c2)c2ccccc12)C(=O)O | Active
6 | N#C/C(=C\c1cn(Cc2ccccc2)c2ccccc12)C(=O)O | Active
7 | N#C/C(=C\c1cn(Cc2cc(C(F)(F)F)cc(C(F)(F)F)c2)c2cccc(C#N)c12)C(=O)O | Active
8 | N#C/C(=C\c1cn(Cc2cc(C(F)(F)F)cc(C(F)(F)F)c2)c2c(F)cccc12)C(=O)O | Active
9 | CCOC(=O)/C(C#N)=C/c1cn(Cc2ccc(F)c(F)c2)c2ccccc12 | Active
10 | N#C/C(=C\c1cn(Cc2cc(C(F)(F)F)cc(C(F)(F)F)c2)c2ccccc12)C(N)=O | Active
11 | CCOC(=O)/C(C#N)=C/c1cn(Cc2cc(F)cc(F)c2)c2ccccc12 | Active
12 | N#C/C(=C\c1cn(Cc2cc(C(F)(F)F)cc(C(F)(F)F)c2)c2cccnc12)C(=O)O | Active
13 | CCOP(=O)(OCC)/C(C#N)=C/c1cn(Cc2cc(C(F)(F)F)cc(C(F)(F)F)c2)c2ncccc12 | Active
14 | CCOC(=O)/C(C#N)=C/c1cn(-c2ccc(OC)cc2)c2ccccc12 | Active
15 | N#C/C(=C\c1ccc(O)cc1)C(=O)O | inactive
16 | N#C/C(=C\c1cn(Cc2cc(F)cc(F)c2)c2ccccc12)C(=O)O | Active
17 | N#C/C(=C\c1cn(Cc2cc(C(F)(F)F)cc(C(F)(F)F)c2)c2ncccc12)C(=O)O | Active
18 | COc1ccc(-n2cc(/C=C(\C#N)C(=O)O)c3ccccc32)cc1 | Active
19 | N#C/C(=C\c1cn(Cc2cc(F)cc(F)c2)c2cc(F)ccc12)C(=O)O | Active
20 | N#C/C(=C\c1cn(Cc2ccc(F)c(F)c2)c2cc(F)ccc12)C(=O)O | Active
21 | CCOC(=O)/C(C#N)=C/c1cn(Cc2cc(C(F)(F)F)cc(C(F)(F)F)c2)c2cccc(Br)c12 | Active
22 | Cc1ccc(/C=C(\C#N)C(=O)O)cc1F | inactive

Row | Compound | inhibition
23 | CCOC(=O)C(=Cc1cn(-c2ccccc2)c2ccccc12)C(=O)O (mixture of isomers) | inactive
24 | CCOC(=O)/C(C#N)=C/c1cn(Cc2cc(C(F)(F)F)cc(C(F)(F)F)c2)c2ncccc12 | Active
25 | N#C/C(=C\c1cn(-c2ccccc2)c2ccccc12)C(=O)O | Active
26 | CCOC(=O)/C(C#N)=C/c1cn(C(=O)Cc2cc(C(F)(F)F)cc(C(F)(F)F)c2)c2ccccc12 | inactive
27 | N#CC(Cc1cn(-c2ccccc2)c2ccccc12)C(=O)O (stereo unspecified) | inactive
28 | N#C/C(=C\c1cn(Cc2cc(C(F)(F)F)cc(C(F)(F)F)c2)c2c(OCc3ccccc3)cccc12)C(=O)O | Active
29 | N#C/C(=C\c1cn(Cc2cc(C(F)(F)F)cc(C(F)(F)F)c2)c2cccc(F)c12)C(=O)O | Active
30 | N#C/C(=C\c1ccc(F)cc1)C(=O)O | inactive
31 | N#C/C(=C\c1cn(Cc2cc(C(F)(F)F)cc(C(F)(F)F)c2)c2cc(OCc3ccccc3)ccc12)C(=O)O | inactive
32 | N#C/C(=C\c1cc(C(F)(F)F)cc(C(F)(F)F)c1)C(=O)O | inactive
33 | CCOC(=O)/C(C#N)=C/c1cn(Cc2ccc(F)cc2)c2ccccc12 | Active
34 | N#C/C(=C\c1cn(Cc2cc(C(F)(F)F)cc(C(F)(F)F)c2)c2nccc(Br)c12)C(=O)O | Active
35 | N#C/C(=C\c1c[nH]c2ccccc12)C(=O)O | inactive
36 | CC(C)(C)OC(=O)/C(C#N)=C/c1cn(Cc2cc(C(F)(F)F)cc(C(F)(F)F)c2)c2ccccc12 | inactive
37 | N#CC(C#N)=Cc1cn(-c2ccccc2)c2ccccc12 | inactive
38 | CCOC(=O)/C(C#N)=C/c1cn(Cc2ccccc2)c2ccccc12 | Active
39 | N#C/C(=C\c1ccc(F)cc1F)C(=O)O | inactive
40 | N#C/C(=C\c1ccc(C(F)(F)F)cc1)C(=O)O | inactive
41 | CCOP(=O)(OCC)/C(C#N)=C/c1cn(Cc2cc(C(F)(F)F)cc(C(F)(F)F)c2)c2ccccc12 | Active
42 | N#C/C(=C\c1cn(Cc2ccc(F)c(F)c2)c2ccc(F)cc12)C(=O)O | Active
43 | N#C/C(=C\c1ccc(F)c(F)c1)C(=O)O | inactive
44 | CCOC(=O)/C(C#N)=C/c1cn(-c2ccccc2)c2ccccc12 | inactive

Row | Compound | inhibition
45 | CCOC(=O)/C(C#N)=C/c1cn(Cc2cc(C(F)(F)F)cc(C(F)(F)F)c2)c2ccccc12 | Active
46 | N#C/C(=C\c1cn(Cc2cc(C(F)(F)F)cc(C(F)(F)F)c2)c2cccc(Br)c12)C(=O)O | Active
47 | N#C/C(=C\c1ccccc1F)C(=O)O | inactive
48 | N#C/C(=C\c1cn(Cc2cc(C(F)(F)F)cc(C(F)(F)F)c2)c2ccc(Cl)cc12)C(=O)O | inactive
49 | N#C/C(=C\c1ccccc1)C(=O)O | inactive
50 | COC(=O)/C(C#N)=C/c1cn(Cc2cc(C(F)(F)F)cc(C(F)(F)F)c2)c2ccccc12 | inactive
51 | N#C/C(=C\c1ccc(F)c(C(F)(F)F)c1)C(=O)O | inactive
52 | N#C/C(=C\c1cn(Cc2cc(C(F)(F)F)cc(C(F)(F)F)c2)c2cnccc12)C(=O)O | Active
53 | N#C/C(=C\c1cn(Cc2ccc(F)c(F)c2)c2ccccc12)C(=O)O | Active
54 | N#C/C(=C\c1cn(Cc2ccc(F)cc2)c2ccccc12)C(=O)O | Active
55 | N#C/C(=C\c1cn(Cc2cc(F)cc(F)c2)c2ccc(F)cc12)C(=O)O | Active
56 | CCOC(=O)/C(C#N)=C/c1cn(Cc2cc(C(F)(F)F)cc(C(F)(F)F)c2)c2cccc(F)c12 | Active
57 | CCOC(=O)/C(C#N)=C/c1c[nH]c2ccccc12 | inactive
58 | COc1cccc2c1c(/C=C(\C#N)C(=O)O)cn2Cc1cc(C(F)(F)F)cc(C(F)(F)F)c1 | Active
59 | CCOC(=O)/C(C#N)=C/c1cn(-c2ccccc2OC)c2ccccc12 | Active
60 | N#C/C(=C\c1cn(Cc2cc(C(F)(F)F)cc(C(F)(F)F)c2)c2cccc(Cl)c12)C(=O)O | Active
61 | N#C/C(=C\c1cn(Cc2cc(C(F)(F)F)cc(C(F)(F)F)c2)c2nccc(Cl)c12)C(=O)O | Active
62 | N#C/C(=C\c1cn(Cc2cc(C(F)(F)F)cc(C(F)(F)F)c2)c2ccccc12)P(=O)(O)O | inactive
63 | COc1ccccc1-n1cc(/C=C(\C#N)C(=O)O)c2ccccc21 | Active
64 | N#C/C(=C\c1cn(Cc2cc(C(F)(F)F)cc(C(F)(F)F)c2)c2cccc(OCc3ccccc3)c12)C(=O)O | inactive
65 | N#C/C(=C\c1cccc(C(F)(F)F)c1Cl)C(=O)O | inactive

Tested on: MCF-10A
Test: Inhibition of MPC in human MCF-10A cells assessed as increase in cellular lactate production incubated for 24 to 30 hrs
Type: cell-based
Settings: time 24-30 hrs
How it was run: as §1

Row | Compound | inhibition
66 | N#C/C(=C\c1cn(-c2ccccc2)c2ccccc12)C(=O)O | Dose-dependent effect

Tested on: MCF-10A
Test: Toxicity in human MCF-10A cells assessed as reduction in cell viability incubated for 24 to 30 hrs
Type: cell-based
Settings: time 24-30 hrs

Row | Compound | Activity
67 | N#C/C(=C\c1cn(Cc2cc(C(F)(F)F)cc(C(F)(F)F)c2)c2ccccc12)C(=O)N1CCOCC1 | Toxic
68 | N#C/C(=C\c1cn(Cc2cc(C(F)(F)F)cc(C(F)(F)F)c2)c2ccccc12)C(N)=O | Toxic

Tested on: not listed separately
Test: (§2) Inhibition of MPC in human MCF-10A cells assessed as reduction in oxygen consumption rate using pyruvate and malate and ADP
Type: cell-based
Settings: not given
How it was run: (§3)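 A Seahorse XF Analyzer measured the respiration of permeabilized MCF10A cells, with 5 mM pyruvate and 0.5 mM malate as substrates plus ADP (state 3). Cells received half-log doses from 3 nM to 10 µM. OCR (fmol O2 per cell per min) was measured in duplicate and normalized to cell number. IC50 was fitted from the dose-response.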

Row | Compound | IC50
69 | N#C/C(=C\c1cn(Cc2cc(C(F)(F)F)cc(C(F)(F)F)c2)c2ccccc12)C(=O)O | 0.0166 µM
70 | N#C/C(=C\c1cn(Cc2cc(C(F)(F)F)cc(C(F)(F)F)c2)c2ncccc12)C(=O)O | 0.0428 µM

Tested on: MCF-10A
Test: as §2
Type: cell-based
Settings: not given
How it was run: as §3

Row | Compound | inhibition
71 | N#C/C(=C\c1cn(Cc2cc(C(F)(F)F)cc(C(F)(F)F)c2)c2ncccc12)C(=O)O | Active

Tested on: Mus musculus
Test: Stimulation of hair growth in C57BL/6J mouse shaved at postnatal day 50 during telogen-phase of hair cycle at 20 uM dosed topically to shaved back skin every other day for 2 weeks
Type: functional, organism-based
Settings: not given
How it was run: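 Wild-type C57BL/6J mice were shaved at postnatal day 50. They were treated topically every other day with about 300 µl of compound at 20 µM, suspended in Transderma Plo Ultramax gel, for up to 3 weeks; vehicle served as control. Pigmentation and hair growth (anagen entry) were photographed weekly. Mice were housed under defined pathogen-free conditions.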

Row | Compound | Activity
72 | N#C/C(=C\c1cn(Cc2cc(C(F)(F)F)cc(C(F)(F)F)c2)c2ccccc12)C(=O)O | Active
73 | N#C/C(=C\c1cn(-c2ccccc2)c2cccc(Cl)c12)C(=O)O | Active
74 | N#C/C(=C\c1cn(Cc2cc(C(F)(F)F)cc(C(F)(F)F)c2)c2cccc(F)c12)C(=O)O | Active
75 | N#C/C(=C\c1cn(Cc2cc(C(F)(F)F)cc(C(F)(F)F)c2)c2cccc(Br)c12)C(=O)O | Active
76 | N#C/C(=C\c1cn(Cc2cc(C(F)(F)F)cc(C(F)(F)F)c2)c2cccc(Cl)c12)C(=O)O | Active
